Data reported in ChEMBL document CHEMBL1165970, “Design, synthesis and biological evaluation of trans 2-(thiophen-2-yl)vinyl heteroaromatic iodides” (2010).

Columns and labels:
MCF7 = test: Growth inhibition of human MCF7 cells after 3 days by MTT assay; type: functional; conditions: MCF7, 72 h
Outline: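 MCF-7 mammary adenocarcinoma cells were grown in DMEM (1.0 g/L D-glucose) with 10% heat-inactivated FBS, 2 mM L-alanyl-L-glutamine and penicillin-streptomycin at 37 °C under 5% CO2. Compounds were added 24 h after plating (0.01–100 µM final), with untreated controls. After 3 days, MTT was read at 570 nm; each value is the mean of 8 wells. GI50 was calculated per NCI, 100×(T−T0)/(C−T0)=50.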

LNCaP = test: Growth inhibition of human LNCAP cells after 3 days by MTT assay; type: functional; conditions: 72 h
Outline: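 LNCap prostate adenocarcinoma cells were grown in RPMI 1640 with 10% heat-inactivated FBS, 2 mM L-alanyl-L-glutamine and penicillin-streptomycin at 37 °C under 5% CO2. Cells were plated, then treated 24 h later at 0.01–100 µM final against untreated controls. MTT was read at 570 nm after 3 days, averaging 8 wells. GI50 was derived by the NCI formula 100×(T−T0)/(C−T0)=50.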

Structure (SMILES)	GI50 (MCF7) [µM]	GI50 (LNCaP) [µM]	LC50 (MCF7) [µM]	LC50 (LNCaP) [µM]
Cn1cc[n+](C)c1/C=C/c1cc(-c2ccccc2)cs1	1	20		
C[n+]1ccccc1/C=C/c1cc(-c2ccccc2)cs1	0.525	7.59	77.6	69.2
C[n+]1ccccc1/C=C/c1ccc(-c2ccccc2)s1	8.32	33.9		
Cn1cc[n+](C)c1/C=C/c1ccc(Br)s1	14.5			
Cn1c(/C=C/c2cccc[n+]2C)cc2ccccc21	15.1			
Cn1cc[n+](C)c1/C=C/c1ccc(-c2ccccc2)s1	1.45	8.32		
Cn1cccc1/C=C/c1n(C)cc[n+]1C	100			
Cn1cc[n+](C)c1/C=C/c1ccc(-c2cccs2)s1	4.68	6.03		
